Screening data (PubChem BioAssay)
Lung fibro prol: blocks proliferation of human lung fibroblasts. viability, % at 10 µM. AID 719. LL 47 human lung fibroblast viability, ATP luminescence; hits give low values. 85,000 compounds, 1.1% hits;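 active means viability at or below 50% in the single dose screen; inactive means viability above 50%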;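 further: compound exposure lasted 72 h before the ATP readout; 100% = median luminescence of untreated cell-only wells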
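Test system: LL 47 human lung fibroblasts; Quantity: 1,150 cells/well; Buffer or medium: IMEM plus 15% FBS; Dosing: tenfold compound dosing solution, DMSO at 0.1%; Timing: overnight cell rest, 72 h compound treatment at 37 °C; Detection: ATP-based CellTiter-Glo luminescent readout; Read-out basis: viability percentage against median untreated-cell control; Controls: cell-only wells, no compound.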
Calb biofilm kill: kills Candida albicans biofilms | inhibition, % at 6 µM | AID 834 | 85,000 compounds, 0.14% hits | C. albicans biofilm + clotrimazole, Alamar Blue;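 active means inhibition above 20%; inactive means inhibition below 20%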;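 further: preformed 24 hr biofilms exposed to compound for 48 hr; 0% = biofilm without compound and 100% = blank killed by clotrimazole plus chlorhexidine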
HCT116 bCat-KO: beta-catenin-lacking colon tumor cell growth suppression. HCT116 beta-catenin knockout viability, CellTiter-Glo, 60 h; hits give low values. viability, % at 10 µM. 140,000 compounds, 1.5% hits;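 active means viability at or under a set limit, the compound median less 4 SD, cut at about 6% in these data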;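 further: 0% = Hyamine 1622 control at 20 µM and 100% = untreated cell control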
HUVEC prolif 384: blocks proliferation of human endothelial cells. HUVEC proliferation, CellTiter-Glo luminescence, 72 h; hits give low values. 86,000 compounds, 1.1% hits. viability, % at 10 µM (by protocol);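 active means viability at or below 30%; inactive means viability above 30%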;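 further: 100% = median luminescence of DMSO-only cell control wells on each plate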
PTEN del growth: growth suppressors of cells with PTEN tumor suppressor deletion. HCT116 PTEN-null viability, CellTiter-Glo, 60 h; hits give low values. viability, % at 10 µM. 140,000 compounds, 1.2% hits. AID 827;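 active means viability at or below a set limit, 4 SD under the median of all tested compounds, cut at about 3.7% in these data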;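 further: PTEN knockout HCT116 line with beta catenin targeted HCT116 as companion control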
H69AR inhibit: blocks growth of human H69AR lung tumor cells | viability, % at 10 µM | H69AR lung tumor viability, ATP luminescence, 72 h; hits give low values | 85,000 compounds, 6% hits | AID 598;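 active means viability at or below 40%; inactive means viability above 40%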;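 further: multidrug resistant small cell line overexpressing MRP-1 efflux transporter; 100% = mean luminescence of untreated control wells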
* = called active by the depositor. Only a selection was taken, and hits are over-represented in it overall.

Screening Cc1[nH]c2ccc(-c3nnc(SCC(=O)c4ccc(F)cc4)o3)cc2c1C returned Lung fibro prol 87, Calb biofilm kill 5, HCT116 bCat-KO 24, HUVEC prolif 384 69, PTEN del growth 62 and H69AR inhibit 26*.
COc1ccc(-c2cc(-c3cccs3)c(C#N)c(SCC(=O)NCc3ccco3)n2)cc1 was read as Lung fibro prol 57, Calb biofilm kill 2, HCT116 bCat-KO 14, HUVEC prolif 384 52, PTEN del growth 19 and H69AR inhibit 22*.
COCCCNS(=O)(=O)c1ccc2c3c(cccc13)C(=O)S2 was read as Lung fibro prol 97, HCT116 bCat-KO 89, HUVEC prolif 384 106, PTEN del growth 92 and H69AR inhibit 85.
For COC(=O)COc1ccc(S(=O)(=O)N2CCc3ccccc3C2)cc1C the results were Lung fibro prol 93, Calb biofilm kill -1, HCT116 bCat-KO 102, HUVEC prolif 384 68, PTEN del growth 98 and H69AR inhibit 100.
CCN1CCN(c2ncc3c(n2)CC(c2ccc(OC)c(OC)c2)CC3=O)CC1 (stereo not given) was read as Lung fibro prol 74, Calb biofilm kill 4, HCT116 bCat-KO 55, HUVEC prolif 384 81, PTEN del growth 47 and H69AR inhibit 19*.
`O=C1c2cccc3c(N4CCCCC4)ccc(c23)C(=O)N1CCO` gave HCT116 bCat-KO 16 and PTEN del growth 40.
For C=CCOc1ccc2nc(NC(=O)OC)[nH]c2c1 the results were Lung fibro prol 49*, Calb biofilm kill 5, HCT116 bCat-KO 13, HUVEC prolif 384 47, PTEN del growth 16 and H69AR inhibit 33*.
Screening COCC(=O)Nc1nc2ccccc2s1 returned Lung fibro prol 99, Calb biofilm kill 10, HCT116 bCat-KO 96, HUVEC prolif 384 109, PTEN del growth 114 and H69AR inhibit 94.
CCOc1ccccc1NS(=O)(=O)c1ccc2c(c1)n(C)c(=O)c(=O)n2C was read as HCT116 bCat-KO 82 and PTEN del growth 93.
For Cc1ccc(C)c(OCC(O)CN2CCN(CCN3C(=O)c4cccc5cccc(c45)C3=O)CC2)c1 (stereo not given) the results were HCT116 bCat-KO 1.1* and PTEN del growth 1.2*.
`Cc1ccc(N=Cc2cccc(O)c2O)c(C)c1` gave HCT116 bCat-KO 1.9* and PTEN del growth 2.0*.
Screening CCOC(=O)c1c2c(n(C)c1C)C(=O)C(=O)c1ccc(Br)cc1-2 returned Lung fibro prol 3.0*, Calb biofilm kill 10, HUVEC prolif 384 3.3* and H69AR inhibit 1.6*.
Screening COc1cccc(C(=O)Nc2ncc3c(n2)CC(c2ccc(OC)cc2OC)CC3=O)c1 (stereo not given) returned Lung fibro prol 69, Calb biofilm kill -2, HCT116 bCat-KO 20, HUVEC prolif 384 57, PTEN del growth 16 and H69AR inhibit 18*.
Screening COc1cc(C2C3=C(Nc4ncnn42)c2ccccc2CC3)cc(OC)c1OC (stereo not given) returned Lung fibro prol 50, Calb biofilm kill 5, HCT116 bCat-KO 16, HUVEC prolif 384 54, PTEN del growth 14 and H69AR inhibit 29*.
For O=C(CCn1cnc(-c2ccccc2)c1-c1ccccc1)N/N=C/c1ccccc1O the results were HCT116 bCat-KO 13 and PTEN del growth 11.
O=C(Nc1ccccn1)c1ccc([N+](=O)[O-])o1 was read as HCT116 bCat-KO 21 and PTEN del growth 18.
CCOC(=O)/C(=N\Nc1ccc(OC)cc1)c1csc(Nc2ccccc2)n1 was read as Lung fibro prol 108, Calb biofilm kill 7, HCT116 bCat-KO 73, HUVEC prolif 384 84, PTEN del growth 63 and H69AR inhibit 24*.
Screening Nc1ccc(C(=O)c2ccc3c(c2)OCCO3)cc1N returned Lung fibro prol 96, Calb biofilm kill 8, HUVEC prolif 384 98 and H69AR inhibit 36*.
For O=C(CCN(NC(=O)c1ccccc1)C1=NS(=O)(=O)c2ccccc21)NC1CCCCC1 the results were HCT116 bCat-KO 93 and PTEN del growth 93.
COc1ccc(N2C3=C(CC4=C2CC(C)(C)CC4=O)C(=O)CC(C)(C)C3)cc1 was read as Lung fibro prol 6.0*, Calb biofilm kill 0, HCT116 bCat-KO 1.1*, HUVEC prolif 384 10*, PTEN del growth 1.1* and H69AR inhibit 89.
For Cc1ccc(S(=O)(=O)Oc2ccc(C3C4=C(CCCC4=O)N(CCC(=O)O)C4=C3C(=O)CCC4)cc2Cl)cc1 the results were HCT116 bCat-KO 88 and PTEN del growth 99.
`Cc1ccc(/C=C2/SC(=S)N(CC(=O)Nc3ncc(Cc4ccc(C)cc4)s3)C2=O)cc1` gave Lung fibro prol 84, Calb biofilm kill 4, HCT116 bCat-KO 82, HUVEC prolif 384 93, PTEN del growth 79 and H69AR inhibit 4.0*.
